In ChEMBL document CHEMBL1148603, “Inhibition of Trypanosoma cruzi hexokinase by bisphosphonates” (J Med Chem, 2006):

Key:
KB = test: Cytotoxicity in human nasopharyngeal carcinoma KB cell line; format: functional; settings: read-out: LD50 (the source's name)
Summary of the method: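 Human nasopharyngeal carcinoma KB cells were exposed to bisphosphonates up to a highest tested level of 300 µg mL-1. […] The therapeutic index was KB LD50 divided by TcHK IC50.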

TcHK = test: Therapeutic index TI=LD50(KB)/IC50(TcHK); settings: human
Dictyostelium discoideum = test: Cytotoxicity to Dictyostelium discoideum; format: functional, organism-based
Hexokinase = target: T1, Hexokinase (Trypanosoma cruzi, UniProt Q8ST54); test: Inhibitory activity against Trypanosoma cruzi hexokinase
T1 sequence (Q8ST54 whole entry): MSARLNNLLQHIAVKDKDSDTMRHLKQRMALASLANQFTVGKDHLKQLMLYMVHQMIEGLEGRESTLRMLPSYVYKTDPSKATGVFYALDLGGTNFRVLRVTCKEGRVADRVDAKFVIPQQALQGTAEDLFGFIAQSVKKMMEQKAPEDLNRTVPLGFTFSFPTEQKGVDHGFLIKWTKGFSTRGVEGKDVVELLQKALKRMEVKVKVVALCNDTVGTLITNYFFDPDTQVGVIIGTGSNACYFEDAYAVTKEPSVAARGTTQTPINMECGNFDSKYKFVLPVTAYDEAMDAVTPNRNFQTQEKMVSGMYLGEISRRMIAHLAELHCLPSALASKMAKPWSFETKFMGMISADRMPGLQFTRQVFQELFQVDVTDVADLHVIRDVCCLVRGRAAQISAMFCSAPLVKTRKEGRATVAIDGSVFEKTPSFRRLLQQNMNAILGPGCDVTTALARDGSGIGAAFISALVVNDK
Summary of the method: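 Native glycosomal T. cruzi hexokinase, purified by a previously described procedure. Activity was followed as NADPH formation at 340 nm, coupled to D-glucose-6-phosphate dehydrogenase. Inhibition was reported as IC50.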

Trypanosoma cruzi = test: Growth inhibition of Trypanosoma cruzi intracellular amastigotes; format: functional, organism-based
[1] = KB cells (cytotoxicity) versus TcHK enzyme

| Compound | CC50 (KB) [µM] | selectivity ratio (TcHK) | IC50 (Dictyostelium discoideum) [µM] | IC50 (Hexokinase) [µM] | selectivity ratio (TcHK; [1]) | IC50 (Trypanosoma cruzi) [µM] |
| --- | --- | --- | --- | --- | --- | --- |
| O=P(O)(O)C(Nc1cccc(CO)c1)P(=O)(O)O | ≥ 980 | ≥ 67 | 351 | 14.8 | – | – |
| O=P(O)(O)C(CNc1cccc(-c2ccccc2)c1)P(=O)(O)O | ≥ 560 | – | 62 | 3.47 | ≥ 162 | – |
| O=P(O)(O)C(O)(c1cccc(-c2ccccc2)c1)P(=O)(O)O | 797 | 23 | 103 | 34.7 | – | – |
| O=P(O)(O)C(O)(CC12CC3CC(CC(C3)C1)C2)P(=O)(O)O | – | – | – | ≥ 300 | – | – |
| COCc1cccc(NC(P(=O)(O)O)P(=O)(O)O)c1 | ≥ 964 | > 237 | 253 | 4.07 | – | – |
| O=[N+]([O-])c1cccc(NC(P(=O)(O)O)P(=O)(O)O)c1 [(3-NITROPHENYLAMINO)METHYLENEDIPHOSPHONIC ACID] | ≥ 635 | – | 78 | 2.4 | ≥ 266 | – |
| O=P(O)(O)C(Cc1cccc(-c2ccccc2)c1)S(=O)(=O)O (centres undefined) | – | – | – | ≥ 300 | – | – |
| O=P(O)(O)C(Nc1ncccc1OCc1ccccc1)P(=O)(O)O | ≥ 765 | – | 1 | ≥ 300 | – | – |
| CCCCCCCc1ccc(NC(P(=O)(O)O)P(=O)(O)O)cc1 | 211 | – | 10 | 1.45 | – | – |
| O=P(O)(O)C(O)(Cc1cccnc1)P(=O)(O)O [RISEDRONIC ACID] | 822 | – | – | ≥ 300 | – | – |
| Cc1cccc(Cc2ccc[n+](CC(O)(P(=O)(O)O)P(=O)(O)O)c2)c1 | 728 | – | 889 | ≥ 300 | ≤ 2.4 | – |
| O=P(O)(O)C(Nc1ccc(Cl)cc1Cl)P(=O)(O)O [2,4-DICHLOROPHENYLAMINOMETHYLENEBISPHOSPHONIC ACID] | – | – | – | ≥ 300 | – | – |
| C[C@H](NC(P(=O)(O)O)P(=O)(O)O)c1cccc2ccccc12 | – | – | 7 | ≥ 300 | – | – |
| CCn1c2ccccc2c2cc(NC(P(=O)(O)O)P(=O)(O)O)ccc21 | 698 | – | 2050 | 0.81 | – | 2.2 |
| CC1CCN(C(P(=O)(O)O)P(=O)(O)O)CC1 | 446 | – | 2 | ≥ 300 | ≤ 1.5 | – |
| C[N+](C)=c1ccn(CC(O)(P(=O)(O)O)P(=O)(O)O)cc1 | – | – | 30 | ≥ 300 | – | – |
| O=P(O)(O)C(O)(Cn1cnc(-c2ccccc2)c1)P(=O)(O)O | – | – | 122 | 1.82 | – | – |
| Cc1cccnc1NC(P(=O)(O)O)P(=O)(O)O | 840 | – | 3 | 45.7 | – | – |
| O=P(O)(O)C(NC1CC1)P(=O)(O)O [(CYCLOPROPYLAMINO)METHYLENEDIPHOSPHONIC ACID] | 242 | – | 30 | ≥ 300 | ≤ 0.8 | – |
| CCOC(=O)C(Cc1cccc(-c2ccccc2)c1)P(=O)(O)O (centres undefined) | – | – | – | ≥ 300 | – | – |

| Compound | CC50 (KB) [µM] | selectivity ratio (TcHK) | IC50 (Dictyostelium discoideum) [µM] | IC50 (Hexokinase) [µM] | selectivity ratio (TcHK; [1]) | IC50 (Trypanosoma cruzi) [µM] |
| --- | --- | --- | --- | --- | --- | --- |
| CCCCN(CC)C(P(=O)(O)O)P(=O)(O)O [(BUTYL(ETHYL)AMINO)METHYLENEDIPHOSPHONIC ACID] | ≥ 1060 | – | 4 | ≥ 300 | – | – |
| O=P(O)(O)C(Nc1cccc(-c2ccc(O)nc2)c1)P(=O)(O)O | – | – | – | ≥ 300 | – | – |
| O=P(O)(O)C(O)(C[n+]1ccccc1)P(=O)(O)O | ≥ 1060 | – | 3 | ≥ 300 | – | – |
| O=P(O)(O)C(O)(Cn1cnc2ccccc21)P(=O)(O)O | – | – | 2 | ≥ 300 | – | – |
| O=P(O)(O)C(Nc1cccc(-c2ccccc2)c1)P(=O)(O)O | 827 | – | 211 | 1.95 | – | 47 |
| O=P(O)(O)C(Nc1cccc(Br)c1)P(=O)(O)O | ≥ 771 | ≥ 812 | 112 | 0.95 | – | – |
| Cc1cc(-c2cccc(CC(O)(P(=O)(O)O)P(=O)(O)O)c2)c(F)cc1F | – | – | – | 2.29 | – | – |
| CCCCCCCCCC(O)(P(=O)(O)O)P(=O)(O)O | ≥ 892 | – | 10 | – | – | – |
| O=P(O)(O)C(O)(Cc1ccncc1)P(=O)(O)O | 1040 | – | – | 12.6 | – | – |
| O=P(O)(O)C(O)(C[n+]1cccc(-c2ccccc2)c1)P(=O)(O)O | 12 | – | 3 | ≥ 300 | ≤ 0.04 | – |
| O=P(O)(O)C(Nc1cccc(-c2ccc(F)c(F)c2)c1)P(=O)(O)O | ≥ 791 | – | 77 | 2.75 | ≥ 285 | – |
| O=c1ccc(-c2cccc(CC(O)(P(=O)(O)O)P(=O)(O)O)c2)c[nH]1 | – | – | – | ≥ 300 | – | – |
| CCCNC(P(=O)(O)O)P(=O)(O)O [(PROPYLAMINO)METHYLENEDIPHOSPHONIC ACID] | 457 | – | 4 | ≥ 300 | ≤ 1.5 | – |
| CC(C)(C)c1cccc(NC(P(=O)(O)O)P(=O)(O)O)c1 | – | – | 75 | ≥ 300 | – | – |
| COc1ccc(NC(P(=O)(O)O)P(=O)(O)O)cn1 | 302 | – | 52 | ≥ 300 | ≤ 1 | – |
| CN(CCOc1ccccc1)CCC(O)(P(=O)(O)O)P(=O)(O)O | 311 | – | 2 | ≥ 300 | – | – |
| O=P(O)(O)CNc1cccc(-c2ccccc2)c1 | – | – | – | ≥ 300 | – | – |
| O=P(O)(O)C(Nc1ccc(F)c(-c2ccccc2)c1)P(=O)(O)O | – | – | – | 3.63 | – | – |
| O=P(O)(O)C(CN[C@@H](CO)c1ccccc1)P(=O)(O)O | – | – | – | ≥ 300 | – | – |
